pIC50: −log10 of the molar value.
Columns and labels:
[1] = system: HeLa; experiment: Observed concentration that required to induce 50% decrease in HeLa cell survival; type: functional, cell-based; settings: Homo sapiens, read-out: Log 1/IC50 (converted)
In short: (§1)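 HeLa cells seeded at 2000/well and left 20 h, then exposed to five concentrations (final 3.12 to 50 or 100 μM/L, diluted from a 10 mM/L DMSO stock) in triplicate for 72 h. Medium was RPMI 1640 without phenol red with 10% FBS and 25 mM HEPES, pH 7.2. Survival by MTT: 4 h at 37 °C, SDS lysis, A570. Blank was subtracted and values taken as % of untreated control. IC50 is the concentration giving 50% survival loss.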

[2] = system: HeLa; experiment: Inhibitory concentration inducing 50% decrease in HeLa cell survival; type: functional, cell-based; settings: Homo sapiens; in short: as §1
[3] = system: PBMC+PHA (Homo sapiens); experiment: Inhibitory concentration that required to Induced a 50% decrease in PBMC+PHA (healthy human's peripheral blood cells) cells survival
[4] = system: PBMC (Homo sapiens); experiment: Selectivity index that required to induce 50% decrease in PBMC (healthy human's peripheral blood cells) cells survival
[5] = system: PBMC+PHA (Homo sapiens); experiment: Selectivity index that required to induce 50% decrease in PBMC+PHA (healthy human's peripheral blood cells) cells survival
[6] = system: PBMC (Homo sapiens); experiment: Inhibitory concentration that required to Induced a 50% decrease in PBMC (healthy human's peripheral blood cells) cells survival
[7] = Partition coefficient (logP); type: physicochemical; settings: octanol/water
In short: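 Calculated rather than measured: log P (n-octanol/water) estimated by Crippen's fragmentation method.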

[8] = system: PBMC (Homo sapiens); experiment: Inhibitory concentration that required to induce 50% decrease in PBMC (healthy human's peripheral blood cells) cells survival
[9] = system: PBMC+PHA (Homo sapiens); experiment: Inhibitory concentration that required to induce 50% decrease in PBMC+PHA (healthy human's peripheral blood cells) cells survival
[10] = system: PBMC+PHA (Homo sapiens); experiment: Inhibitory concentration that required to induced a 50% decrease in PBMC+PHA (healthy human's peripheral blood cells) cells survival

Compound	IC50 [1] [µM]	pIC50 [2]	pIC50 [3]	Si [4]	Si [5]	pIC50 [6]	logP [7]	pIC50 [8]	pIC50 [9]	pIC50 [10]
CC(C)c1cc(C(C)C)c(C(=O)CC(SCC(=O)O)C(=O)O)c(C(C)C)c1 (stereo not drawn)	1.66	5.78	5.32	2	2.58	5.48	4.41	–	–	–
O=C(O)CSC(CC(=O)c1ccc(Cl)cc1)C(=O)O (stereo not drawn)	17.3	4.76	–	–	–	–	1.27	–	–	–
CCCCc1ccc(C(=O)CC(SCC(=O)O)C(=O)O)cc1 (stereo not drawn)	1.91	5.72	–	–	–	–	2.45	–	–	–
CC(C)c1ccc(C(C)C)c(C(=O)CC(SCC(=O)O)C(=O)O)c1 (stereo not drawn)	0.644	6.19	–	20.65	24.33	–	3.18	4.88	4.80	–
O=C(O)CSC(CC(=O)c1ccccc1)C(=O)O (stereo not drawn)	15	4.82	–	–	–	–	0.71	–	–	–
Cc1ccc(C(=O)CC(SCC(=O)O)C(=O)O)c(Cl)c1 (stereo not drawn)	4.73	5.33	–	–	–	–	1.75	–	–	–
O=C(O)CSC(CC(=O)c1ccc(F)cc1)C(=O)O (stereo not drawn)	20.7	4.68	–	–	–	–	0.87	–	–	–
CC(C)(C)c1ccc(C(=O)CC(SCC(=O)O)C(=O)O)cc1 (stereo not drawn)	1.39	5.86	–	–	–	–	2.41	–	–	–
Cc1ccc(C(=O)CC(SCC(=O)O)C(=O)O)cc1 (stereo not drawn)	17.3	4.76	–	–	–	–	1.2	–	–	–
CCc1cc(CC)c(C(=O)CC(SCC(=O)O)C(=O)O)c(CC)c1 (stereo not drawn)	0.879	6.06	4.70	21.56	22.63	4.72	3.42	–	–	–
Cc1ccc(C)c(C(=O)CC(SCC(=O)O)C(=O)O)c1 (stereo not drawn)	2.68	5.57	–	–	–	–	1.68	–	–	–
Cc1ccc(C(=O)CC(SCC(=O)O)C(=O)O)c(C)c1 (stereo not drawn)	3.83	5.42	–	–	–	–	1.68	–	–	–
CC(C)c1ccc(C(=O)CC(SCC(=O)O)C(=O)O)c(C(C)C)c1 (stereo not drawn)	1.1	5.96	–	6.17	6.49	–	3.18	5.17	–	5.15
Cc1ccc(C(=O)CC(SCC(=O)O)C(=O)O)cc1C (stereo not drawn)	3.81	5.42	–	–	–	–	1.68	–	–	–
O=C(O)CSC(CC(=O)c1ccc(Br)cc1)C(=O)O (stereo not drawn)	9.51	5.02	–	–	–	–	1.54	–	–	–
CC(C)c1ccc(C(=O)CC(SCC(=O)O)C(=O)O)cc1 (stereo not drawn)	3.33	5.48	–	–	–	–	1.94	–	–	–
COc1ccc(C(=O)CC(SCC(=O)O)C(=O)O)c(OC)c1OC (stereo not drawn)	29.5	4.53	–	–	–	–	0.33	–	–	–
CC(C)(C)c1ccc(C(C)(C)C)c(C(=O)CC(SCC(=O)O)C(=O)O)c1 (stereo not drawn)	4.36	5.36	4.43	10	8.5	–	4.12	4.36	–	–
CCCCCCCCCCCCc1ccc(C(=O)CC(SCC(=O)O)C(=O)O)cc1 (stereo not drawn)	1.71	5.77	–	–	–	–	5.79	–	–	–
CCc1ccc(C(=O)CC(SCC(=O)O)C(=O)O)cc1 (stereo not drawn)	4.79	5.32	–	–	–	–	1.61	–	–	–
O=C(O)CS [THIOGLYCOLIC ACID]	–	< 3.70	–	–	–	–	–	< 3.70	< 3.70	–

Source: ChEMBL document CHEMBL1141166, “2-[(Carboxymethyl)sulfanyl]-4-oxo-4-arylbutanoic acids selectively suppressed proliferation of neoplastic human HeLa cells. A SAR/QSAR study” (J Med Chem, 2005)
